# In ChEMBL document CHEMBL4665734, “Optimization of globomycin analogs as novel gram-negative antibiotics” (Bioorg Med Chem Lett, 2020):
# Active and inactive are the calls of the source. The calls are words filed in the database; no cut-off is given here. Starred links: 1 amine or outer side, 2 acyl side, 3 side chain; linkers in the order of their positions; H or OH if unused. Non-standard residues stand in square brackets, D forms with d. Residues, ends and D or L forms follow the SMILES beside them. *: point of attachment. X6 = C[C@H](CO[C@H](CC1C[C@H]2CC[C@@H](C1)C2)[C@@H](C)C(=O)[*:2])N[*:1]; X3 = C[C@H](CO[C@H](CC1CC2(CCC2)C1)[C@@H](C)C(=O)[*:2])N[*:1]; X1 = CCCCCC[C@@H](OC[C@@H](C)N[*:1])[C@@H](C)C(=O)[*:2]; X9 = CCCCCC[C@@H](OCCN[*:1])[C@@H](C)C(=O)[*:2]; Cyclobutyl(trans-3-NH2) = N[C@H]1C[C@H](*)C1; X4 = CCCCCCN(CCN[*:1])[C@@H](C)C(=O)[*:2]; Gly(cHept) = N[C@H](C(=O)O)C1CCCCCC1; aThr = C[C@H](O)[C@H](N)C(=O)O; NMeL = CN[C@@H](CC(C)C)C(=O)O; Chg = N[C@H](C(=O)O)C1CCCCC1; NMeNva = CCC[C@H](NC)C(=O)O; X2 = NC[C@H]1C[C@H](*)C1; Dap = NC[C@H](N)C(=O)O
# Tests used:
# [1] = Stability of the compound in human plasma assessed as parent compound remaining after 24 hrs; format: ADME, cell-free; conditions: read-out: Stabilty
# Procedure, shortened: (§1)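 Test compound incubated for 24 hour in human, rat or mouse plasma. Stability is reported as the percentage of parent compound remaining.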
# [2] = Stability of the compound in mouse plasma assessed as parent compound remaining after 24 hrs; format: ADME, cell-free; conditions: read-out: Stabilty; procedure, shortened: as §1
# [3] = system: Acinetobacter baumannii; assay: Inhibition of LspA in Acinetobacter baumannii assessed as inhibition of bacterial growth
# [4] = Clearance in iv dosed rat; format: ADME, organism-based; conditions: in vivo
# [5] = system: Pseudomonas aeruginosa; assay: Inhibition of LspA in Pseudomonas aeruginosa assessed as inhibition of bacterial growth
# [6] = Stability of the compound in rat plasma assessed as parent compound remaining after 24 hrs; format: ADME, cell-free; conditions: read-out: Stabilty; procedure, shortened: as §1
# [7] = system: Klebsiella pneumoniae; assay: Inhibition of LspA in Klebsiella pneumoniae assessed as inhibition of bacterial growth
# [8] = system: Jurkat; assay: Cytotoxicity against human Jurkat cells; format: cell-based
# Procedure, shortened: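 Jurkat cell growth assay. Result reported as antiproliferative EC50.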
# [9] = Clearance in mouse liver microsomes; format: ADME, Microsome
# Procedure, shortened: (§2)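 Intrinsic clearance in rat or mouse liver microsomes, expressed in mL/min/kg.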
# [10] = Protein binding in mouse plasma; format: ADME, cell-free; conditions: for fraction unbound: read-out: PPB (converted)
# [11] = Half life in iv dosed rat; format: ADME, organism-based; conditions: in vivo
# [12] = Protein binding in rat plasma; format: ADME, cell-free; conditions: for fraction unbound: read-out: PPB (converted)
# [13] = Lipophilicity, logD of the compound at pH 7.4; conditions: buffer, pH 7.4, logD
# [14] = Growth inhibition of Staphylococcus aureus USA300
# [15] = system: Escherichia coli CFT073; assay: Inhibition of LspA in wild type Escherichia coli CFT073 assessed as inhibition of bacterial growth
# Procedure, shortened: (§3)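 Read-out is the minimum inhibitory concentration, reported in µM.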
# [16] = Clearance in rat liver microsomes; format: ADME, Microsome; procedure, shortened: as §2
# [17] = system: Escherichia coli; assay: Inhibition of LspA in Escherichia coli CFT073imp4213 harboring outer membrane-permeable mutant assessed as inhibition of bacterial growth; procedure, shortened: as §3
# [18] = Unbound drug concentration in plasma of iv dosed mouse infected with Escherichia coli 25922; format: ADME, organism-based; conditions: in vivo
# Procedure, shortened: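 Same infected neutropenic mouse thigh model (E. coli 25922, 20 hour IV infusion). Unbound concentration was derived from the average blood concentration and the free fraction in mouse plasma.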
# [19] = system: Enterobacter cloacae; assay: Inhibition of LspA in Enterobacter cloacae assessed as inhibition of bacterial growth
# [20] = Drug concentration in blood of iv dosed mouse infected with Escherichia coli 25922 infused for 20 hrs; format: ADME, organism-based; conditions: read-out: Ct
# Procedure, shortened: (§4)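 Neutropenic mouse thigh model infected with E. coli 25922. Compound given by IV infusion over 20 hour. Average blood concentration was measured during the infusion, and thigh CFU was compared with vehicle-treated animals.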
# [21] = Clearance in iv dosed mouse; format: ADME, organism-based; conditions: in vivo
# [22] = system: Escherichia coli; assay: In vivo inhibition of LspA in Escherichia coli 25922 infected in iv infused mouse neutropenic thigh infection model assessed as reduction in CFU infused for 20 hrs; format: functional, organism-based; conditions: ATCC 25922; procedure, shortened: as §4
# [23] = Half life in iv dosed mouse; format: ADME, organism-based; conditions: in vivo
# [24] = system: Escherichia coli ATCC 25922; assay: Inhibition of LspA in wild type Escherichia coli 25922 assessed as inhibition of bacterial growth; procedure, shortened: as §3
# [25] = Protein binding in plasma of iv dosed mouse infected with Escherichia coli 25922 assessed as free fraction; format: ADME, organism-based
# [26] = Stability in mouse plasma assessed as esterase-mediated compound hydrolysis by measuring parent compound remaining after 6 hrs; format: ADME, cell-free; conditions: read-out: Stabilty
# Procedure, shortened: (§5)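 Test compound incubated for 6 hour in human or mouse plasma. Stability is reported as the percentage of parent compound remaining.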
# [27] = Stability of the compound in mouse plasma assessed as parent compound remaining after 6 hrs; format: ADME, cell-free; conditions: read-out: Stabilty; procedure, shortened: as §5
# [28] = Stability of the compound in human plasma assessed as parent compound remaining after 6 hrs; format: ADME, cell-free; conditions: read-out: Stabilty; procedure, shortened: as §5
SMILES,remaining at 24 h [1],remaining at 24 h [2],MIC [3],clearance [4],MIC [5],remaining at 24 h [6],MIC [7],CLhep predicted [9],fraction unbound [10],half-life [11],fraction unbound [12],logD [13],CLhep predicted [16],EC50 [8],MIC [14],MIC [15],MIC [17],MIC [19],clearance [21],half-life [23],also measured
CCCCCC[C@H]1OC[C@@H](C)NC(=O)[C@H](CO[C@H]2C[C@H](CN)C2)NC(=O)[C@H](CN)NC(=O)[C@H](C2CCCCCC2)NC(=O)[C@H](CCC)N(C)C(=O)[C@@H]1C (cyclo([Dap]S(X2)[X1][NMeNva][Gly(cHept)])),98%,101%,18 µM,,100 µM,96%,18 µM,43 mL/min/kg,0.011,,0.033,1.6,20 mL/min/kg,> 100 µM,50 µM,3.1 µM,0.048 µM,6.3 µM,2.9 mL/min/kg,4 h,Cp(f) [18]: 0.3 µM; concentration at 20 h [20]: 27 µM; Activity [22]: inactive; MIC [24]: 3.1 µM; fraction unbound [25]: 0.011
CCCCCC[C@H]1OC(=O)CNC(=O)[C@H]([C@H](C)O)NC(=O)[C@H](CO)NC(=O)[C@H]([C@H](C)CC)NC(=O)[C@H](CC(C)C)N(C)C(=O)[C@@H]1C,100%,2%,> 100 µM,,> 100 µM,1%,> 100 µM,81 mL/min/kg,,,,3.1,37 mL/min/kg,> 50 µM,> 100 µM,44 µM,0.25 µM,100 µM,286 mL/min/kg,0.3 h,Stabilty [10]: Unstable; Stabilty [12]: Unstable; remaining at 6 h [26]: 49%
CCCCCC[C@H]1OCCNC(=O)[C@H]([C@H](C)O)NC(=O)[C@H](CN)NC(=O)[C@H](C2CCCCC2)NC(=O)[C@H](CC(C)C)N(C)C(=O)[C@@H]1C (cyclo([Chg][Dap][aThr][X9][NMeL])),,,,,,,,,,,,,,,100 µM,8.7 µM,0.14 µM,,,,remaining at 6 h [27]: 96%; remaining at 6 h [28]: 99%

# Further lines, with some results ahead:
remaining at 24 h [1],remaining at 24 h [2],MIC [3],clearance [4],MIC [5],remaining at 24 h [6],MIC [7],CLhep predicted [9],fraction unbound [10],half-life [11],fraction unbound [12],logD [13],CLhep predicted [16],SMILES,EC50 [8],MIC [14],MIC [15],MIC [17],MIC [19],clearance [21],half-life [23],also measured
110%,95%,> 100 µM,8.7 mL/min/kg,> 100 µM,60%,100 µM,34 mL/min/kg,0.03,1.6 h,0.043,1,26 mL/min/kg,CCCCCCN1CCNC(=O)[C@H](CO[C@H]2C[C@H](N)C2)NC(=O)[C@H](CN)NC(=O)[C@H](C2CCCCC2)NC(=O)[C@H](CC(C)C)N(C)C(=O)[C@@H]1C (cyclo([Chg][Dap]S(Cyclobutyl(trans-3-NH2))[X4][NMeL])),> 100 µM,100 µM,6.3 µM,,,,,
103%,84%,18 µM,40 mL/min/kg,71 µM,90%,8.8 µM,48 mL/min/kg,0.007,3.2 h,0.022,2.2,28 mL/min/kg,CCC[C@H]1C(=O)N[C@@H](C2CCCCCC2)C(=O)N[C@@H](CN)C(=O)N[C@@H](CO[C@H]2C[C@H](N)C2)C(=O)N[C@H](C)CO[C@H](CC2CC3(CCC3)C2)[C@@H](C)C(=O)N1C (cyclo([Dap]S(Cyclobutyl(trans-3-NH2))[X3][NMeNva][Gly(cHept)])),,25 µM,2.2 µM,,6.3 µM,11 mL/min/kg,4 h,
99%,95%,25 µM,15 mL/min/kg,100 µM,94%,8.8 µM,41 mL/min/kg,0.003,5.8 h,0.026,1.7,21 mL/min/kg,CCC[C@H]1C(=O)N[C@@H](C2CCCCCC2)C(=O)N[C@@H](CN)C(=O)N[C@@H](CO[C@H]2C[C@H](N)C2)C(=O)N[C@H](C)CO[C@H](CC2C[C@H]3CC[C@@H](C2)C3)[C@@H](C)C(=O)N1C (stereo partly drawn) (cyclo([Dap]S(Cyclobutyl(trans-3-NH2))[X6][NMeNva][Gly(cHept)])),> 100 µM,50 µM,0.78 µM,,3.1 µM,17 mL/min/kg,2.1 h,
